# Legend:
# Canis familiaris [1] = assay: Compound was tested in vivo in dogs at a dose of 1.0 mg/kg through intravenous route and time at which ventricular fibrillation was induced was recorded.(Base line value-6); type: functional, Canis lupus familiaris, Cardiac ventricle
# Procedure, shortened: (§1)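 Dogs with myocardial infarction were studied 3-9 days after infarction. They were reanesthetized with pentobarbital, ventilated, and electrodes were placed via thoracotomy; blood gases were monitored. Control ERPs and reproducible inducibility were set by programmed electrical stimulation, then cumulative iv doses were given. Agents were in glass-distilled water or NaOH-neutralized saline (pH 6.7-7.0). Animals were counted per category: NI, nonsustained, sustained, VF, or AV block preventing atrial pacing.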
# Canis familiaris [2] = assay: Conduction time from Q wave to T wave of lead II electrocardiogram corrected for heart rate was tested in dogs at a dose of 0.3 mg/kg through intravenous administration. (baseline value- 352+/-7); type: functional, Canis lupus familiaris
# Canis familiaris [3] = assay: Compound was tested in vivo in dogs at a dose of 0.3 mg/kg through intravenous route and time at which ventricular fibrillation was induced was recorded.(Base line value-6); type: functional, Canis lupus familiaris, Cardiac ventricle; procedure, shortened: as §1
# Oryctolagus cuniculus [4] = organism: Oryctolagus cuniculus; assay: Tested for conduction time measured at a pacing rate of 1 Hz in vitro with rabbit heart tissue preparations.; type: functional
# Procedure, shortened: (§2)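 Isolated rabbit heart tissues, all from one heart, each its own baseline; 2 h equilibration, perfusate changed every 15 min, basal stimulation 2 Hz between measurements. Exposed to 10^-7, 10^-6 and 10^-5 M drug, 15 min each; values reported at 10^-5 M as percent change from baseline. Drug solutions prepared daily in glass-distilled water. Force and rate recorded on polygraph.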
# Canis familiaris [5] = assay: Conduction time from the His bundle to the onset of ventricular depolarizations was tested in dogs at a dose of 0.3 mg/kg through intravenous administration. (baseline value- 17+/-1 ); type: functional, Canis lupus familiaris, Cardiac ventricle
# Oryctolagus cuniculus [6] = organism: Oryctolagus cuniculus; assay: Tested for rate automaticity measured in beats per minute from unpaced right atria of rabbit heart.; type: functional; procedure, shortened: as §2
# Canis familiaris [7] = assay: Conduction time for ventricular refractory period of the first premature stimulus was tested in dogs at a dose of 0.3 mg/kg through intravenous administration. (baseline value- 137+/-4); type: functional, Canis lupus familiaris, Cardiac ventricle
# Canis familiaris [8] = assay: Compound was tested in vivo in dogs at a dose of 0.1 mg/kg through intravenous route and number of animals in which ventricular fibrillation was induced was recorded.(Base line value-6)
# Canis familiaris [9] = assay: Compound was tested in vivo in dogs at a dose of 0.3 mg/kg through intravenous route and time at which nonsustained ventricular arrhythmias were induced was recorded.(Base line value-1); type: functional, Canis lupus familiaris, Cardiac ventricle; procedure, shortened: as §1
# Oryctolagus cuniculus [10] = organism: Oryctolagus cuniculus; assay: Tested for conduction time measured at a pacing rate of 3 Hz in vitro with rabbit heart tissue preparations.; type: functional; procedure, shortened: as §2
# Canis familiaris [11] = assay: Conduction time for ventricular refractory period of the second premature stimulus was tested in dogs at a dose of 1.0 mg/kg through intravenous administration. (baseline value- 123+/-4); type: functional, Canis lupus familiaris, Cardiac ventricle
# Canis familiaris [12] = assay: Conduction time from Q wave to T wave of lead II electrocardiogram corrected for heart rate was tested in dogs at a dose of 1.0 mg/kg through intravenous administration. (baseline value- 352+/-7); type: functional, Canis lupus familiaris
# Oryctolagus cuniculus [13] = organism: Oryctolagus cuniculus; assay: Tested for effective refractory period measured at a pacing rate of 3 Hz in vitro with rabbit heart tissue preparations.; type: functional; set-up: unit: %; procedure, shortened: as §2
# Canis familiaris [14] = assay: Conduction time from the atrium to His bundle was tested in dogs at a dose of 0.3 mg/kg through intravenous administration. (baseline value- 73+/-3 ); type: functional, Canis lupus familiaris
# Canis familiaris [15] = assay: Compound was tested in vivo in dogs at a dose of 1.0 mg/kg through intravenous route and time at which nonsustained ventricular arrhythmias were induced was recorded.(Base line value-1); type: functional, Canis lupus familiaris, Cardiac ventricle; procedure, shortened: as §1
# Canis familiaris [16] = assay: Compound was tested in vivo in dogs at a dose of 0.3 mg/kg through intravenous route and time at which ventricular arrhythmias were not indicible was recorded.(Base line value-1); type: functional, Canis lupus familiaris, Cardiac ventricle; procedure, shortened: as §1
# Canis familiaris [17] = assay: Conduction time for ventricular refractory period of the first premature stimulus was tested in dogs at a dose of 0.1 mg/kg through intravenous administration. (baseline value- 137+/-4); type: functional, Canis lupus familiaris, Cardiac ventricle
# Oryctolagus cuniculus [18] = organism: Oryctolagus cuniculus; assay: Tested for effective refractory period measured at a pacing rate of 1 Hz in vitro with rabbit heart tissue preparations.; type: functional; procedure, shortened: as §2
# Oryctolagus cuniculus [19] = organism: Oryctolagus cuniculus; assay: Tested for force of contraction measured in mg at a pacing rate of 2 Hz in vitro with rabbit heart tissue preparations.; type: functional; procedure, shortened: as §2
# Canis familiaris [20] = assay: Compound was tested in vivo in dogs at a dose of 0.1 mg/kg through intravenous route and time at which nonsustained ventricular arrhythmias were induced was recorded.(Base line value-1); type: functional, Canis lupus familiaris, Cardiac ventricle; procedure, shortened: as §1
# Canis familiaris [21] = assay: Compound was tested in vivo in dogs at a dose of 1.0 mg/kg through intravenous route and time at which sustained ventricular arrhythmias were induced was recorded.(Base line value-3); type: functional, Canis lupus familiaris, Cardiac ventricle; procedure, shortened: as §1
# Canis familiaris [22] = assay: Conduction time from Q wave to T wave of lead II electrocardiogram corrected for heart rate was tested in dogs at a dose of 0.1 mg/kg through intravenous administration. (baseline value- 352+/-7); type: functional, Canis lupus familiaris
# Canis familiaris [23] = assay: Conduction time from the His bundle to the onset of ventricular depolarizations was tested in dogs at a dose of 0.1 mg/kg through intravenous administration. (baseline value- 17+/-1 ); type: functional, Canis lupus familiaris, Cardiac ventricle
# Canis familiaris [24] = assay: Conduction time for ventricular refractory period of the second premature stimulus was tested in dogs at a dose of 0.1 mg/kg through intravenous administration. (baseline value- 123+/-4); type: functional, Canis lupus familiaris, Cardiac ventricle
# Canis familiaris [25] = assay: Conduction time for ventricular refractory period of the second premature stimulus was tested in dogs at a dose of 0.3 mg/kg through intravenous administration. (baseline value- 123+/-4); type: functional, Canis lupus familiaris, Cardiac ventricle
# Canis familiaris [26] = assay: Compound was tested in vivo in dogs at a dose of 0.3 mg/kg through intravenous route and time at which sustained ventricular arrhythmias were induced was recorded.(Base line value-3); type: functional, Canis lupus familiaris, Cardiac ventricle; procedure, shortened: as §1
# Canis familiaris [27] = assay: Compound was tested in vivo in dogs at a dose of 0.1 mg/kg through intravenous route and time at which ventricular arrhythmias were not indicible was recorded.(Base line value-1); type: functional, Canis lupus familiaris, Cardiac ventricle; procedure, shortened: as §1
# Canis familiaris [28] = assay: Conduction time for ventricular refractory period of the first premature stimulus was tested in dogs at a dose of 1.0 mg/kg through intravenous administration. (baseline value- 137+/-4); type: functional, Canis lupus familiaris, Cardiac ventricle
# Canis familiaris [29] = assay: Compound was tested in vivo in dogs at a dose of 0.1 mg/kg through intravenous route and time at which sustained ventricular arrhythmias were induced was recorded.(Base line value-3); type: functional, Canis lupus familiaris, Cardiac ventricle; procedure, shortened: as §1
# Canis familiaris [30] = assay: Conduction time from the His bundle to the onset of ventricular depolarizations was tested in dogs at a dose of 1.0 mg/kg through intravenous administration. (baseline value- 17+/-1 ); type: functional, Canis lupus familiaris, Cardiac ventricle
# Canis familiaris [31] = assay: Conduction time from the atrium to His bundle was tested in dogs at a dose of 1.0 mg/kg through intravenous administration. (baseline value- 73+/-3 ); type: functional, Canis lupus familiaris
# Canis familiaris [32] = assay: Conduction time from the atrium to His bundle was tested in dogs at a dose of 0.1 mg/kg through intravenous administration. (baseline value- 73+/-3 ); type: functional, Canis lupus familiaris
# Canis familiaris [33] = assay: Compound was tested in vivo in dogs at a dose of 1.0 mg/kg through intravenous route and time at which ventricular arrhythmias were not indicible was recorded.(Base line value-1); type: functional, Canis lupus familiaris, Cardiac ventricle; procedure, shortened: as §1
smiles,measurement,setting,value
CCCCCCCN(CC)CCCC(O)c1ccc(NS(C)(=O)=O)cc1 (stereo not drawn) [IBUTILIDE],Time,Canis familiaris [1],1 animals
same,Time,Canis familiaris [2],387 ms
same,Time,Canis familiaris [3],2 animals
same,CT1,Oryctolagus cuniculus [4],14.6
same,Time,Canis familiaris [5],17 ms
same,Rate,Oryctolagus cuniculus [6],-22
same,Time,Canis familiaris [7],154 ms
same,number of animals,Canis familiaris [8],1 animals
same,Time,Canis familiaris [9],2 animals
same,CT3,Oryctolagus cuniculus [10],31.2
same,Time,Canis familiaris [11],128 ms
same,Time,Canis familiaris [12],364 ms
same,ERP3,Oryctolagus cuniculus [13],15.8
same,Time,Canis familiaris [14],75 ms
same,Time,Canis familiaris [15],2 animals
same,Time,Canis familiaris [16],5 animals
same,Time,Canis familiaris [17],151 ms
same,ERP1,Oryctolagus cuniculus [18],18
same,FOC,Oryctolagus cuniculus [19],1.9
same,Time,Canis familiaris [20],5 animals
same,Time,Canis familiaris [21],0 animals
same,Time,Canis familiaris [22],372 ms
same,Time,Canis familiaris [23],16 ms
same,Time,Canis familiaris [24],137 ms
same,Time,Canis familiaris [25],139 ms
same,Time,Canis familiaris [26],0 animals
same,Time,Canis familiaris [27],3 animals
same,Time,Canis familiaris [28],146 ms
same,Time,Canis familiaris [29],2 animals
same,Time,Canis familiaris [30],17 ms
same,Time,Canis familiaris [31],77 ms
same,Time,Canis familiaris [32],73 ms
same,Time,Canis familiaris [33],4 animals

# Reference: ChEMBL document CHEMBL1125736, “N-[(omega-amino-1-hydroxyalkyl)phenyl]methanesulfonamide derivatives with class III antiarrhythmic activity” (1991)
